# Where “and” joins values, the source holds several entries; their conditions need not be identical. Equal entries are not always repeated.
# Experiments:
# Rattus norvegicus [1] = test: Hypolipidemic activity was assessed by measuring body weight in F 344 rats at 20 mg/kg
# Rattus norvegicus [2] = test: Hyperlipidemic activity was assessed by measuring liver weight in Sprague-Dawley male rats at 50 mg/kg; assay type: functional
# Method in brief: (§1)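 Sprague-Dawley rats were fed the hyperlipidemic Nath's diet for 15 days and dosed orally at 50 or 200 mg/kg, or at 6.25, 12.5 and 25 mg/kg on a diet with 0.5% cholesterol and cholic acid. After an 18-h fast they were killed on day 16, 24 h after the last dose. Serum total cholesterol and triglycerides were assayed, and liver weight was expressed per 100 g bodyweight. Groups were compared with Nath's-diet controls by Student's t test.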
# Rattus norvegicus [3] = test: Hypolipidemic activity was assessed by measuring triglycerides in Sprague-Dawley male rats at 50 mg/kg; assay type: functional
# Method in brief: (§2)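 Male Sprague-Dawley rats (185-g mean bodyweight) on a normal diet were dosed orally for 4 consecutive days at 50 mg/kg or 200 mg/kg. They were fasted 18 h, and blood was drawn from the abdominal aorta 24 h after the last dose. Serum total cholesterol, triglycerides (mg/100 mL) and lipoprotein α-cholesterol (% of total cholesterol) were measured. Groups of 10–40 rats were compared with controls by Student's t test.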
# Rattus norvegicus [4] = test: Hyperlipidemic activity was assessed by measuring cholesterol in Sprague-Dawley male rats at 50 mg/kg; assay type: functional
# Method in brief: as §1
# Rattus norvegicus [5] = test: Hypolipidemic activity was assessed in Variation of the carnitine acetyl transferase was expressed as units per mg of protein in F 344 rats at 20 mg/kg
# Rattus norvegicus [6] = test: Hypolipidemic activity was assessed by measuring cholesterol in Sprague-Dawley male rats at 50 mg/kg; assay type: functional
# Method in brief: as §2
# Rattus norvegicus [7] = test: Hypolipidemic activity was assessed in variation of the liver enzyme catalase was expressed as units per mg of protein in F 344 rats at 20 mg/kg
# Rattus norvegicus [8] = test: Hypolipidemic activity was assessed inVariation of the enoyl-CoA oxide (umol/min mg) in F 344 rats at 20 mg/kg
# [9] = Evaluated for the dose that causes 50 % lethality in Sprague-Dawley male rats; assay type: ADME, organism-based; details: rat, in vivo
# Rattus norvegicus [10] = test: Hyperlipidemic activity was assessed by measuring triglycerides in Sprague-Dawley male rats at 50 mg/kg; assay type: functional
# Method in brief: as §1
# Rattus norvegicus [11] = test: Hypolipidemic activity was assessed by measuring alpha-cholesterol in Sprague-Dawley male rats at 50 mg/kg; assay type: functional; details: dose 50 mg/kg
# Method in brief: as §2
# Rattus norvegicus [12] = test: Hypolipidemic activity was assessed in variation of palmitoyl-CoA oxide (umol/min mg) in F 344 rats at 20 mg/kg
# Rattus norvegicus [13] = test: Hypolipidemic activity was assessed by measuring liver weight in Sprague-Dawley male rats at 50 mg/kg; assay type: functional
# [14] = (§3) Compound was evaluated for the dose that causes […] in Sprague-Dawley male rats; assay type: ADME, organism-based; details: rat, in vivo
# Rattus norvegicus [15] = test: Hypolipidemic activity was assessed by measuring alpha-cholesterol in Sprague-Dawley male rats at 200 mg/kg; assay type: functional
# Method in brief: as §2
# Rattus norvegicus [16] = test: Hypolipidemic activity was assessed by measuring cholesterol in Sprague-Dawley male rats at 200 mg/kg; assay type: functional
# Method in brief: as §2
# Rattus norvegicus [17] = test: Hypolipidemic activity was assessed by measuring triglycerides in Sprague-Dawley male rats at 200 mg/kg; assay type: functional
# Method in brief: as §2
# Rattus norvegicus [18] = species on record: Rattus norvegicus; test: as §3; assay type: functional
# Rattus norvegicus [19] = test: Hypolipidemic activity was assessed in Variation of the liver enzyme catalase was expressed as units per mg of protein in F 344 rats at 20 mg/kg
# Rattus norvegicus [20] = species on record: Rattus norvegicus; test: Compound dose that causes […] in Sprague-Dawley male rats; assay type: functional
# [21] = dose 20 mg/kg, in the assay text read “F 344 rats at 20 mg/kg” for “Sprague-Dawley male rats at 50 mg/kg”
SMILES,Triglycerides (Rattus norvegicus [3]),Cholesterol (Rattus norvegicus [6]),LD50 [9],Alpha-cholesterol (Rattus norvegicus [11]),Alpha-cholesterol (Rattus norvegicus [15]),Cholesterol (Rattus norvegicus [16]),Triglycerides (Rattus norvegicus [17]),other results
Cc1cccc(Nc2cc(Cl)nc(OCC(=O)O)n2)c1C,< 67.3 mg/100 mL,<57.3 mg 100ml-1,1080 mg/kg,<83.8%,,,,Body weight (Rattus norvegicus [1]): 245 g; Liver weight (Rattus norvegicus [2]): 6.29 g 100g-1; Cholesterol (Rattus norvegicus [4]): <548.8 mg 100ml-1; Carnitine acetyl transferase (Rattus norvegicus [5]): 10 U/mg protein; Catalase (Rattus norvegicus [7]): 77 U/mg protein; Enoyl-CoA hydratase (Rattus norvegicus [8]): 2.5 µM/min/mg; Triglycerides (Rattus norvegicus [10]): <215.6 mg 100ml-1; Palmitoyl-CoA oxid (Rattus norvegicus [12]): 0.088 µM/min/mg; Liver weight (Rattus norvegicus [13]; [21]): 4.5 g (100g of body weight)-1
Cc1cccc(Oc2cc(Cl)nc(N(C)C)n2)c1C,,,,,72.6%,76.7 mg 100ml-1,102 mg/100 mL,LD50 [14]: < 2000 mg/kg
CCOc1nc(Nc2cccc(C)c2C)nc(SCC(=O)O)n1,,,,,<82.2%,70.3 mg 100ml-1,< 76.1 mg/100 mL,Body weight (Rattus norvegicus [1]): 248 g; Liver weight (Rattus norvegicus [2]): 6.53 g 100g-1; Cholesterol (Rattus norvegicus [18]): 1054.8 mg 100ml-1; Catalase (Rattus norvegicus [19]): 50 U/mg protein; LD50 (Rattus norvegicus [20]): 1120 mg/kg; Triglycerides (Rattus norvegicus [10]): <214.3 mg 100ml-1; Liver weight (Rattus norvegicus [13]; [21]): 3.1 g (100g of body weight)-1
Cc1cccc(N(C)c2cc(Cl)nc(SCC(=O)O)n2)c1C,< 46.9 mg/100 mL,63.5 mg 100ml-1,1010 mg/kg,78.6%,,,,
Cc1cccc(Nc2nc(Cl)nc(OCC(=O)O)n2)c1C,,,,,<82.1%,72 mg 100ml-1,< 65.5 mg/100 mL,LD50 [14]: 1180 mg/kg
Cc1cccc(Oc2cc(Cl)nc(SCC(=O)O)n2)c1C,< 56.4 mg/100 mL,<67.7 mg 100ml-1,1290 mg/kg,77%,,,,
Cc1cccc(Nc2nc(Cl)nc(N(C)C)n2)c1C,,,,,78.6%,80.8 mg 100ml-1,< 91.4 mg/100 mL,LD50 [14]: < 2000 mg/kg
Cc1cccc(N(C)c2cc(Cl)nc(NCC(=O)O)n2)c1C,< 50 mg/100 mL,<68.4 mg 100ml-1,995 mg/kg,77%,,,,
Cc1cccc(Nc2cc(Cl)nc(SCC(=O)O)n2)c1C [PIRINIXIC ACID],,,1050 mg/kg,75.1%,,,,Liver weight (Rattus norvegicus [13]; dose 50 mg/kg): 8.23 g 100g-1 and 8.88 g 100g-1
CN(C)c1cc(Cl)nc(SCC(=O)O)n1,,,< 2500 mg/kg,81.7% and 72.2%,,,,Cholesterol (Rattus norvegicus [6]; 50 mg/kg): <62.5 mg 100ml-1 and <69.4 mg 100ml-1
CN(C)c1nc(Cl)nc(N(C)C)n1,,84.8 mg 100ml-1,,70%,,,,
Cc1cccc(Oc2cc(Cl)nc(OCC(=O)O)n2)c1C,91.1 mg/100 mL,67.1 mg 100ml-1,1210 mg/kg,74%,,,,

# Reference: ChEMBL document CHEMBL1122536, “Novel pyrimidine and 1,3,5-triazine hypolipidemic agents” (J Med Chem, 1984)
